Active and inactive are the calls of the source. The rule behind the calls is not given here.
Assays:
U-251 = test: Antiproliferative activity against human U-251 cells assessed as reduction in cell viability incubated for 48 hrs by MTT assay; type: functional, cell-based; conditions: U-251, 48 h
In short: (§1)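 MTT assay; 3000 cells/well in RPMI 1640 or DMEM with 10% FBS, seeded 24 h, then exposed 48 h to a range of concentrations in DMSO (final ≤0.1%); vehicle controls. MTT 1 mg/mL for 2 h at 37 °C, dye dissolved in DMSO, absorbance 570 nm; eight replicates; IC50 by nonlinear regression.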

A 172 = test: Antiproliferative activity against human A 172 cells assessed as reduction in cell viability incubated for 48 hrs by MTT assay; type: functional, cell-based; conditions: A 172, 48 h; in short: as §1
U-87 MG = test: Antiproliferative activity against human U87 cells assessed as reduction in cell viability incubated for 48 hrs by MTT assay; type: functional, cell-based, U-87MG ATCC; in short: as §1
[1] = Toxicity in CD1 mouse assessed as decrease in body weight at 80 mg/kg/day, ip administered thrice weekly and measured at day 10; type: organism-based; conditions: in vivo, 72 h, time 3 day
In short: (§2)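 Male CD-1 mice, four per group, given 80 mg/kg in PBS IP three times weekly; vehicle DMSO. Mice were euthanized when toxicity signs appeared, otherwise at day 10. Body weight was recorded at first and last dosing days. Non-fasted cardiac blood was taken after euthanasia for an automated hematology analyzer.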

[2] = Toxicity in CD1 mouse assessed as decrease in body weight at 80 mg/kg/day, ip administered thrice weekly and observed at day 5 to 7; type: organism-based; conditions: in vivo, 72 h, time 3 day; in short: as §2
[3] = molecular target: Heat shock protein beta-1 (Homo sapiens) (UniProt P04792); test: Inhibition of HSP27 (unknown origin) chaperone activity assessed as increase in DTT-induced insulin aggregation at 10 uM incubated for 5 mins in absence of alpha-crystallin followed by addition of DTT and measured for 2 hrs for every 3 mins by microplate reader analysis; conditions: time 125.0 min
Sequence of Heat shock protein beta-1 (Homo sapiens) (P04792 whole entry): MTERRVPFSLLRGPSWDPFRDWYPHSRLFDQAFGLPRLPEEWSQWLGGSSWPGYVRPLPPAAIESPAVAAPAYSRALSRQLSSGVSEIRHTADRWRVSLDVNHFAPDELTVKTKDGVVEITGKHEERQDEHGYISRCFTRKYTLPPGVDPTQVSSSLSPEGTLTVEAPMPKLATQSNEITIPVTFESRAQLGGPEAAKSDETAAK
In short: (§3)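 Insulin aggregation assay in PBS at 10 μM, 0.1% DMSO. Insulin stock 1 mg/mL with or without α-crystallin stock 5 mg/mL was preincubated 5 min at 37 °C. Aggregation was started with DTT (1 M stock). A400 was read every 3 min for 2 h; three independent experiments, each in triplicate.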

[4] = molecular target: Heat shock protein beta-1 (Homo sapiens) (UniProt P04792); test: Inhibition of HSP27 (unknown origin) chaperone activity assessed as increase in DTT-induced insulin aggregation at 10 uM incubated for 5 mins in presence of alpha-crystallin followed by addition of DTT and measured for 2 hrs for every 3 mins by microplate reader analysis; conditions: time 125.0 min; in short: as §3
[5] = molecular target: Heat shock protein beta-1 (Homo sapiens) (UniProt P04792); test: Inhibition of HSP27 in human T98G cells assessed as reduction in AR-V7 expression by Western blot analysis; type: cell-based; conditions: dose 25-100 nM
In short: (§4)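 Cells were treated in six-well plates (with or without MG132 where stated), then lysed in RIPA with protease inhibitors. 50 μg protein was run on 10% SDS-PAGE and transferred to PVDF. Membranes were blocked in 5% milk/TBS-T, probed with AR or AR-V7 antibodies overnight at 4 °C, and detected by chemiluminescence. Densitometry was used; n = 3.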

[6] = molecular target: Heat shock protein beta-1 (Homo sapiens) (UniProt P04792); test: Inhibition of HSP27 in human T98G cells assessed as reduction in wild type AR expression level at 50 to 100 nM in presence of MG132 by Western blot analysis; type: cell-based; conditions: dose 50-100 nM; in short: as §4
[7] = molecular target: Heat shock protein beta-1 (Homo sapiens) (UniProt P04792); test: Inhibition of HSP27 in human T98G cells assessed as reduction in AR-V7 expression level at 50 to 100 nM in presence of MG132 by Western blot analysis; type: cell-based; conditions: dose 50-100 nM; in short: as §4
Bos taurus = organism: Bos taurus; test: Inhibition of bovine brain tubulin polymerization measured every 1 min for 45 mins in presence of GTP by microplate reader analysis; conditions: dose 1-1000 nM
In short: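 MAP-rich bovine brain tubulin, 2 mg/mL, in 80 mM PIPES pH 6.9, 2 mM MgCl2, 0.5 mM EGTA, 5% glycerol with a range of concentrations in DMSO at 37 °C. Polymerization was started with GTP (100 mM stock, 1 μL). A340 was read each minute for 45 min; three independent experiments, analysed at end reading.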

[8] = molecular target: T1, Androgen receptor (Homo sapiens) (UniProt P10275); test: Inhibition of AR transcriptional activity in human U87 cells assessed as reduction in AR mRNA expression at 25 nM incubated for 12 hrs by qRT-PCR analysis; type: cell-based
T1 sequence (whole entry): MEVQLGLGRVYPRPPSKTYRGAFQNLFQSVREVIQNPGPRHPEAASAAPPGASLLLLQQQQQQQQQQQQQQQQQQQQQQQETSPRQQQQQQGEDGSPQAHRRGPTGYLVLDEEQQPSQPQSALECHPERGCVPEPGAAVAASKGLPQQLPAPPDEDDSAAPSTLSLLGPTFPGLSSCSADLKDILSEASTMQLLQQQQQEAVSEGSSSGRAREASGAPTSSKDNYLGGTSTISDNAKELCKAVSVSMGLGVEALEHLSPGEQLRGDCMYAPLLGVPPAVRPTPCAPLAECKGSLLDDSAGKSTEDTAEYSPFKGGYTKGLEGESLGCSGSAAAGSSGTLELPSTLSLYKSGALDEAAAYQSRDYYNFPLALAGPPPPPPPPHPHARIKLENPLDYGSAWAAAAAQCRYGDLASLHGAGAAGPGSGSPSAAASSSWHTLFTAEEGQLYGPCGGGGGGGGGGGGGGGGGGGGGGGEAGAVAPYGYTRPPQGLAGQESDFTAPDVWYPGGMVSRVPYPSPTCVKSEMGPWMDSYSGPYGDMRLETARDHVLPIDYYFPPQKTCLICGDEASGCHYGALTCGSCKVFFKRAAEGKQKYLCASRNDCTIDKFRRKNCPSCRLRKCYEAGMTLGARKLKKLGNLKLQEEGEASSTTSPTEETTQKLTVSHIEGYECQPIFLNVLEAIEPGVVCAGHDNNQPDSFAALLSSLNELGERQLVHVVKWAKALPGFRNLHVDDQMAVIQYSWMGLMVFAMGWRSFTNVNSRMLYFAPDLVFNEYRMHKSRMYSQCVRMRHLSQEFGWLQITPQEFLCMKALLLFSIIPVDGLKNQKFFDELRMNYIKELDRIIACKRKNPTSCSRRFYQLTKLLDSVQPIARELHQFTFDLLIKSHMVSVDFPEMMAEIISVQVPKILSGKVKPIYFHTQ
In short: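 T98G and U87 cells, 2 × 10^5 per well, adhered overnight and were treated at 25 nM for 12 h. RNA was extracted with RiboZol and DNase I-treated. AR, PSA and NKX3.1 were measured by real-time PCR, normalized to 18S by 2−ΔΔCt, three replicates per cDNA.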

[9] = Toxicity in NCR nude mouse xenografted with human U87 cells assessed as change in body weight at 20 mg/kg, po administered thrice weekly for 14 days; type: organism-based; conditions: in vivo, 336 h, time 14 day
In short: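 Male NCRNU nude mice, 5–6 weeks old, were given 5 × 10^6 U87 cells in 100 μL sterile PBS, injected subcutaneously into the left and right flanks. Dosing was 20 mg/kg in PBS, three times weekly for 14 days, with a DMSO vehicle group. Body weight was recorded three times weekly. Results are mean ± SD, n = 4 mice per group.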

- IC50 (U-251): 4 nM
- IC50 (U-87 MG): 4.78 nM
- inhibition [3]: inactive
- inhibition [4]: Active
- inhibition [5]: Dose-dependent effect
- inhibition [6]: inactive
- inhibition [7]: inactive
- inhibition (Bos taurus): Dose-dependent effect
- inhibition [8]: Active
SMILES: COc1ccc(C(=O)Nc2ccc(NS(C)(=O)=O)c(OCc3cc(OC)ccc3OC)c2)cc1
- IC50 (A 172): 6.24 nM
- Activity [1]: Non-Toxic
- Activity [2]: Non-Toxic
- Activity [9]: Non-Toxic
